Activity calls are given as the source filed them. The rule behind the calls is not given here. Numbered stars: 1 amine (or outer) side, 2 acyl side, 3 side chain; on linkers, the order of the positions; unused ones are H or OH. Bridge positions count the residues as written; N and C are the ends. Square brackets hold non-standard residues; d marks the D form. Peptide text beside a SMILES is read from it. I, II: the chains in the order shown. ξ: configuration not given here. Gly(N(CH2)2(3-indolyl)) = O=C(O)CNCCc1c[nH]c2ccccc12; Gly(N-piperonyl) = O=C(O)CNCc1ccc2c(c1)OCO2; X1 = CC(c1ccccc1)N(CC(=O)[*:2])[*:1]; NFurfurylGly = O=C(O)CNCc1ccco1; NAllylGly = C=CCNCC(=O)O; Nleu = CC(C)CNCC(=O)O; Nlys = NCCCCNCC(=O)O; ξK = NCCCCC(N)C(=O)O; Ahx = NCCCCCC(=O)O; Nme = COCCNCC(=O)O; βAla = NCCC(=O)O
How the values were obtained:
[1] = target: T1, Vascular endothelial growth factor receptor 2 (Homo sapiens, UniProt P35968); assay: Binding affinity to human recombinant VEGFR2 extracellular domain by ELISA like binding assay
Procedure, shortened: (§1)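 Plates coated overnight at 4 °C with recombinant human VEGFR ECD at 1 µg/mL in carbonate buffer pH 9.5, then washed and blocked. Serial dilutions of FITC-labelled peptoid in blocking buffer or TBST were added for 1 h at room temperature. After five PBS washes, retained fluorescence was read at 520 nm. KD was taken from the titration.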

[2] = target: Vascular endothelial growth factor receptor 1 (Homo sapiens) (UniProt P17948); assay: Binding affinity to human recombinant VEGFR1(1-3) N terminal domain by ELISA like binding assay; procedure, shortened: as §1
[3] = target: Vascular endothelial growth factor receptor 1 (Homo sapiens) (UniProt P17948); assay: Binding affinity to human recombinant VEGFR1 extracellular domain by ELISA like binding assay; procedure, shortened: as §1
[4] = target: T1, Vascular endothelial growth factor receptor 2; assay: Displacement of GU40C-FITC form human recombinant VEGFR2 extracellular domain by ELISA like binding assay
[5] = target: T1, Vascular endothelial growth factor receptor 2; assay: Displacement of fluorescein-labeled GU40C4 from human recombinant VEGFR2 extracellular domain by ELISA like binding assay

Chain of Vascular endothelial growth factor receptor 1 (Homo sapiens) (P17948 whole entry, the tested form may be a part): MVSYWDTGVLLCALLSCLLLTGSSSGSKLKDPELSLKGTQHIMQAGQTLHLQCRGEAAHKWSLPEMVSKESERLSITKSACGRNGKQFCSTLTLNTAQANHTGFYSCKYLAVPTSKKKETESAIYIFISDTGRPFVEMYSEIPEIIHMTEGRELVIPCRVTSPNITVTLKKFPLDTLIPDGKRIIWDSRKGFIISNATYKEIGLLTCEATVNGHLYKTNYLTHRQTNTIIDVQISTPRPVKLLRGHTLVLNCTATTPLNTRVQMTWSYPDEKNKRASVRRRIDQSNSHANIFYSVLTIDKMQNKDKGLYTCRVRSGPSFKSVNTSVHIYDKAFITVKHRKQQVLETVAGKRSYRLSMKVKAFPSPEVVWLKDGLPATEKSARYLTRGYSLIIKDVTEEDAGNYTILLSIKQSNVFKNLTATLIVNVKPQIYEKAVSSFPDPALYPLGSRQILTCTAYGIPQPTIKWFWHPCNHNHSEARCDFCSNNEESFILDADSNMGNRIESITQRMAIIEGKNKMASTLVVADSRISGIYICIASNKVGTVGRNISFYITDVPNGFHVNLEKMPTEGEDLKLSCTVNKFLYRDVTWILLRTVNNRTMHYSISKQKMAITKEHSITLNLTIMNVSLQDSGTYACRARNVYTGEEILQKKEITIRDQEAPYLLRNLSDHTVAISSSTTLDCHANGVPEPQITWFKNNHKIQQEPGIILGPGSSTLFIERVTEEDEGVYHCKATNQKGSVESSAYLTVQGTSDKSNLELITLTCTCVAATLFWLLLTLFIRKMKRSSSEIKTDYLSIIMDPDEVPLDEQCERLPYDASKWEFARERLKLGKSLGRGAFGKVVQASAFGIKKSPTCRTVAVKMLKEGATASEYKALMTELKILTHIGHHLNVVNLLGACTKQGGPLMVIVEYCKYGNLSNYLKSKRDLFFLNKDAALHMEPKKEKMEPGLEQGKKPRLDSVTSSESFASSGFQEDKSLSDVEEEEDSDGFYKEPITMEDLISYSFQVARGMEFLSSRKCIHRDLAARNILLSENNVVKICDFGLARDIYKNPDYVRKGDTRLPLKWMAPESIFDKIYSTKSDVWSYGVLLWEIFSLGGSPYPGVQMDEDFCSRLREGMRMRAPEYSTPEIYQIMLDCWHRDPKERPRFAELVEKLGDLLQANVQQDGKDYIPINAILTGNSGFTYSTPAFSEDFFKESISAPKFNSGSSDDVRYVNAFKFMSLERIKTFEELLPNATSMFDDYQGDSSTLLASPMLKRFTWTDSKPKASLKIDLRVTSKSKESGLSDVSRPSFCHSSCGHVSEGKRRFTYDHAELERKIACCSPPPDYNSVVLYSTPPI
T1 sequence (P35968 whole entry, the tested form may be a part): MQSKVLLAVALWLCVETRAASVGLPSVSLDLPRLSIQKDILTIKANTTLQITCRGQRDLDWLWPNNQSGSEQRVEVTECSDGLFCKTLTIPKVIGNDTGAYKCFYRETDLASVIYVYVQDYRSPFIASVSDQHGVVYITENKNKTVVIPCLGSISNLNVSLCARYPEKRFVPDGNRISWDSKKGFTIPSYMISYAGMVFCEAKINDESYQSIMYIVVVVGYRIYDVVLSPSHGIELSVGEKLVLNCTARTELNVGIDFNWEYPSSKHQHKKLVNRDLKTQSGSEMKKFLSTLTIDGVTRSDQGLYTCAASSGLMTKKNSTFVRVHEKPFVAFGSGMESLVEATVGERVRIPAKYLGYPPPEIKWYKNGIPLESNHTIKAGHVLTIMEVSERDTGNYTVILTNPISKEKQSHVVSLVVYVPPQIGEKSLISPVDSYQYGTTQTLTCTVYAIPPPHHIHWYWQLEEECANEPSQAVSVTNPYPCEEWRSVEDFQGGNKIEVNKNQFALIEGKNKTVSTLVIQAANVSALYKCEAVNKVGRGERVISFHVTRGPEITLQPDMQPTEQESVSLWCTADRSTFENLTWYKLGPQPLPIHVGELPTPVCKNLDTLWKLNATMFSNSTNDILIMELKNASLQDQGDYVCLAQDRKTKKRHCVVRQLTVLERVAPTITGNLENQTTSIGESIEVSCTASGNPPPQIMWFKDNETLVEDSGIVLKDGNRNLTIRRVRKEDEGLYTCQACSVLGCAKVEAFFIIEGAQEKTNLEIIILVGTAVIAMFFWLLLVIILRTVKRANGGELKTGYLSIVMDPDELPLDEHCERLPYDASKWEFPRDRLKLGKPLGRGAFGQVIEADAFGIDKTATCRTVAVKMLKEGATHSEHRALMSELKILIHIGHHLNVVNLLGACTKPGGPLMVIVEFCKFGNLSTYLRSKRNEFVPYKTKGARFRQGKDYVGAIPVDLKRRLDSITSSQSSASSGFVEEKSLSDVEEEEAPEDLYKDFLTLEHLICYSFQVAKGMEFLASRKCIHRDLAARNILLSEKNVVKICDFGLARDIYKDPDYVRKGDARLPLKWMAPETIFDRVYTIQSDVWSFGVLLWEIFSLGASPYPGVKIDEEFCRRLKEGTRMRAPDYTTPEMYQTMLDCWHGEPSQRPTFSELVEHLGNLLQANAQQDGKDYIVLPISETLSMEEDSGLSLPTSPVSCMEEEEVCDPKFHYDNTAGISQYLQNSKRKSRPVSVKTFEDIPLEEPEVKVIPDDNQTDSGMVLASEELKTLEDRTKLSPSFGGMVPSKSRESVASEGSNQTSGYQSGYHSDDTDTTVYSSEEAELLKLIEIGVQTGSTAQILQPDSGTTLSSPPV

Row | Kd [1] [nM] | Activity [2] | Activity [3] | Activity [4] | Activity [1] | Activity [5] | SMILES
1 | 1000 | Active | Active | Active | – | – | CC(C)CN(CC(=O)N(CCCCN)CC(=O)N(CCCCN)CC(N)=O)C(=O)CN(CCCCN)C(=O)CN(CC(C)C)C(=O)CN(CCCCN)C(=O)CN(Cc1ccco1)C(=O)CN(CCCCN)C(=O)CNCCc1c[nH]c2ccccc12 (H-[Gly(N(CH2)2(3-indolyl))][Nlys][NFurfurylGly][Nlys][Nleu][Nlys][Nleu][Nlys][Nlys]-NH2)
2 | – | Active | Active | Active | Active | – | C=CCN(CC(=O)N(CC(=O)N(CCCCN)CC(=O)N(CCCCN)CC(N)=O)CC(C)C)C(=O)CN(CC(C)C)C(=O)CN(Cc1ccc2c(c1)OCO2)C(=O)CN(CCc1c[nH]c2ccccc12)C(=O)CN(CCCCN)C(=O)CNCCCCN (H-[Nlys][Nlys][Gly(N(CH2)2(3-indolyl))][Gly(N-piperonyl)][Nleu][NAllylGly][Nleu][Nlys][Nlys]-NH2)
3 | – | Active | Active | Active | Active | – | C=CCN(CC(=O)N(CCc1c[nH]c2ccccc12)CC(=O)N(CCCCN)CC(=O)N(CC(=O)N(CCCCN)CC(=O)N(CCCCN)CC(N)=O)CC(C)C)C(=O)CN(CC(C)C)C(=O)CN(CCOC)C(=O)CNCCCCN (H-[Nlys][Nme][Nleu][NAllylGly][Gly(N(CH2)2(3-indolyl))][Nlys][Nleu][Nlys][Nlys]-NH2)

More lines, now with the values behind:

Row | SMILES | Kd [1] [nM] | Activity [2] | Activity [3] | Activity [4] | Activity [1] | Activity [5]
4 | CC(C)CN(CC(=O)N(CCCCN)CC(=O)N(CCCCN)CC(N)=O)C(=O)CN(CCCCN)C(=O)CN(Cc1ccc2c(c1)OCO2)C(=O)CN(CCCCN)C(=O)CN(CC(C)C)C(=O)CN(Cc1ccc2c(c1)OCO2)C(=O)CNCCCCN (H-[Nlys][Gly(N-piperonyl)][Nleu][Nlys][Gly(N-piperonyl)][Nlys][Nleu][Nlys][Nlys]-NH2) | – | Active | Active | Active | Active | –
5 | CC(C)CN(CC(=O)N(CCCCN)CC(=O)N(CC(=O)N(CC(=O)N(CCCCN)CC(=O)N(CC(=O)N(CCCCN)CC(=O)N(CCCCN)CC(N)=O)CC(C)C)Cc1ccc2c(c1)OCO2)C(C)c1ccccc1)C(=O)CNCCCCN (configuration not stated) (H-[Nlys][Nleu][Nlys][X1][Gly(N-piperonyl)][Nlys][Nleu][Nlys][Nlys]-NH2) | 1000 | Active | Active | Active | – | –
6 | CC(C)CN(CC(=O)N(CCCCN)CC(=O)N(CC(=O)N(CC(=O)N(CCCCN)CC(=O)N(CC(=O)N(CCCCN)CC(=O)N(CCCCN)CC(=O)NCCCCCC(=O)NCCC(=O)NC(CCCCNC(=O)CN(CCCCN)C(=O)CN(CCCCN)C(=O)CN(CC(C)C)C(=O)CN(CCCCN)C(=O)CN(Cc1ccc2c(c1)OCO2)C(=O)CN(C(=O)CN(CCCCN)C(=O)CN(CC(C)C)C(=O)CNCCCCN)C(C)c1ccccc1)C(N)=O)CC(C)C)Cc1ccc2c(c1)OCO2)C(C)c1ccccc1)C(=O)CNCCCCN (configuration not stated) (I: H-[Nlys][Nleu][Nlys][X1][Gly(N-piperonyl)][Nlys][Nleu][Nlys][Nlys][Ahx][βAla][ξK]-NH2 / II: H-[Nlys][Nleu][Nlys][X1][Gly(N-piperonyl)][Nlys][Nleu][Nlys][Nlys]; amide I:12-II:C) | – | – | – | – | Active | Active
